Source: the array DNA melting data of Ke et al. (doi:10.1101/2024.01.08.574731)

Assays:
[1] = melting temperature; fluorescence melt of hairpins on a sequencing array, two-state fit, raised by 9.35 °C to match UV melts; conditions: sodium 0.088 M
Procedure, shortened: (§1)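 Cy3 fluorescence of library hairpins on a sequenced MiSeq flow cell, with annealed Cy3 and quencher oligos, was imaged in 50 mM Na-HEPES pH 8.0, 25 mM NaCl in 2.5 °C steps up to 60 °C. Signals were normalised to pre-quench Cy3 and to control variants. Melting temperature and folding enthalpy came from bootstrapped two-state fits, inverse-variance combined over four replicates. Fitted temperatures were raised by 9.35 °C to match UV melts.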

[2] = folding enthalpy; higher = less favourable; fluorescence melt of hairpins on a sequencing array, two-state fit; conditions: sodium 0.088 M
Procedure, shortened: as §1

Sequence	Tm [1] [°C]	folding enthalpy [2] [kcal/mol]
GATCATAAATATGATC ((((((....))))))	45.2	-41.4
GTCAGGGGAAACTCTGGC (.(((.(....).))).)	36.4	-24.5
GATCATAGCCATGATC ((((((....))))))	47.5	-44.5
CGCACGGAAACGTAGGCG ((((((....)))..)))	46.3	-30.6
GATCTCTCTTGAGATC ((((((....))))))	53.5	-37.9
GGGCTCGGAAACGAACCC (((.(((....))).)))	51	-46.9
GTCATGGGAAACCATGGC (.(((((....))))).)	53.2	-24.1
GATCGGGTTCCCGATC ((((((....))))))	62.8	-42.5
GTAAGCGGAAACGCTTAC (((((((....)))))))	65.2	-36.1
GCAGAGCGAAAGCAATGC (((..((....))..)))	53.9	-21
GAGCTACGAAAGTACCTC (((.(((....))).)))	30.6	-19
GGTAACGAAAGTTGCACC ((((((....)))..)))	35.1	-14.1
GCTACCGGAAACGACAGC (((..((....))..)))	27.5	-15.8
GCCCTGGGAAACCAGAGC ((.((((....)))).))	45.5	-28.7
GTGCTTGGAAACGAGCAC (((((.(....).)))))	55.5	-40.1
GAACAACCGAAAGGTTTC (((..(((....))))))	29.3	-9.63
GATTGTACGAAAGTAATC (((..(((....))))))	28.1	-18.7
GATCTCGTCAGAGATC ((((((....))))))	68.5	-37.5
GATCCGTCTGCGGATC ((((((....))))))	61.1	-44.5

Sequence	Tm [1] [°C]	folding enthalpy [2] [kcal/mol]
GAGACCCGAAAGGGCTC (((.(((....))))))	55.4	-26.8
CGTCCGGAAACGGTACG ((((((....))).)))	48.1	-25.7
GTCGTGCGAAAGCAGAC (((.(((....))))))	56.5	-21.2
GATCGTTCAACGATC ((((((...))))))	55.5	-42
GCGCACGAAAGTGACCGC ((((((....)))..)))	48.4	-21.9
GATCTGGCACAGATC ((((((...))))))	58.4	-38.8
GACTGTGGAAACACAATC ((.((((....)))).))	31.6	-15.5
CGACTCGGAAACGATCG (((.(((....))))))	40.5	-31.8
GGGGCTCCGAAAGGACCC (((..(((....))))))	56.9	-35.3
GTCGCCGAAAGGCAGGAC ((((((....)))..)))	50.4	-13.1
GCATCTGGAAACAGATAC (.(((((....))))).)	36.3	-16.8
GATCCAGACATGGATC ((((((....))))))	58	-39.9
GGCGTCGAAAGACTGGCC ((((((....)))..)))	53.7	-34.6
GCTCAGCGAAAGCCGTGC ((.(.((....)).).))	42.4	-12.3
GGGGGTGGAAACATCCCC ((((.((....)).))))	56.8	-34.7
GGCTATCGAAAGATCGCC (((.(((....))).)))	50.6	-30.8
GCATAGCGAAAGCTTAGC ((..(((....)))..))	41.6	-16.2
GCCCCCGAAAGGGGTGGC ((((((....)))..)))	56.6	-12.8
GCGGGTGGAAACGTCCGC ((((..(....)..))))	53	-32
